# A1 apoptosis 2: blocks A1, raising caspase activity | MEF A1-2A-BIM cells, caspase-Glo luminescence, 3 h; percent of clofoctol response, DMSO zero | AID 2465 | caspase activation, % (no concentration beside the values) | 24,000 tested, under 10 active; in the data active = caspase activation above about 5.9%
#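 System: mouse embryonic fibroblasts co-expressing A1 and BIM (A1-2A-BIM), primed for A1 dependence; amount: 2500 cells/well; doses: 50 nL pinned compound; schedule: cells settled overnight, compound exposure 3 h at 37 °C, 5% CO2; detection: Caspase-Glo 3/7 luminescence, 1 h at room temperature; read-out: Caspase-3/7 activation, seen as rise in luminescence signal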
# INS-1E rescue: INS-1E beta cell protection from cytokine death; INS-1E cytokine-induced death, ATP luminescence, 48 h; normalised: neutral wells 0, positive control 100; protection from cytokine-induced ATP loss, % at 10 µM; actives 0.1% (n = 20,000); AID 488910;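 active = mean replicate protection from cytokine-induced ATP loss at least 50% and at least 75% of replicates each reaching 50%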
#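 Assay system: INS-1E rat cells / Quantity: 8000 cells per well / Medium: RPMI without phenol red, 5% FBS / Probe or stimulus: three-cytokine cocktail (IFN-γ, TNF-α, IL-1β) / Dosing: one compound concentration, pin transfer / Timing: 48 h co-treatment, 10 min post-lysis read / Technique: CellTiter-Glo luminescence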
# T cruzi HTS: inhibitors of intracellular Trypanosoma cruzi; intracellular Trypanosoma cruzi in host cells, plate reader; activity score (inhibition), % at 5.01 µM; actives 4.9% (n = 22,000); AID 651903; in the data active = activity score above about 55%;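 note: parasites and compound incubated about four days before reading; 0% = median of neutral control wells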
# Active calls of the source: *; ? = inconclusive; / = no result given. This is one part of a sample in which hits are shown more often than they occur.
SMILES,A1 apoptosis 2,INS-1E rescue,T cruzi HTS
C[C@H]1CN([C@@H](C)CO)C(=O)c2cccc(NS(=O)(=O)c3ccc(F)cc3)c2O[C@@H]1CN(C)Cc1ccc(-c2ccccc2)cc1,0,-7,18
O=C(NO)c1ccc(C(=O)N/N=C/c2ccc(O)c(O)c2O)cc1,0,/,/
C[C@H](CO)N1C[C@H](C)[C@H](CN(C)Cc2ccc(C(=O)Nc3ccccc3N)cc2)Oc2ccc(NC(=O)Nc3ccc(C(F)(F)F)cc3)cc2C1=O,1,-6,42
C[C@@H]1CN([C@H](C)CO)C(=O)c2cccc(NC(=O)Nc3cccc4ccccc34)c2O[C@H]1CN(C)C(=O)Nc1ccccc1,/,1,12
O=C(CCCCC(=O)N/N=C/c1ccc(-c2ccccc2)c(F)c1)NO,/,60*,20
C[C@H](CO)N1C[C@H](C)[C@H](CN(C)Cc2ccc3c(c2)OCO3)Oc2ncc(-c3cccc(F)c3)cc2C1=O,0,-21,25
C[C@@H]1CN([C@@H](C)CO)C(=O)c2cccc(NC(=O)c3nc4ccccc4s3)c2O[C@H]1CN(C)CC1CC1,0,-20,-20
COc1ccc(C#Cc2ccc3c(c2)[C@]2(C(=O)N3)[C@H](C(=O)NC[C@H](O)c3ccccc3)[C@H]3C(=O)O[C@H](c4ccccc4)[C@H](c4ccccc4)N3[C@@H]2c2ccccc2OCCO)cc1,1,/,/
C[C@@H]1CN([C@@H](C)CO)C(=O)c2cc(NC(=O)Nc3ccc(C(F)(F)F)cc3)ccc2O[C@H]1CN(C)S(=O)(=O)c1ccccc1,1,-28,68*
C[C@@H]1CCCCO[C@@H](CN(C)Cc2ccc(C(F)(F)F)cc2)[C@@H](C)CN([C@H](C)CO)C(=O)c2cc(NS(=O)(=O)c3ccc(F)cc3)ccc2O1,/,-63,64*
COc1cc(/C=C/C=N/NC(=O)c2ccc(C(=O)NO)cc2)ccc1O,-1,-4,-9
C[C@@H]1CN([C@H](C)CO)C(=O)Cc2cc(NC(=O)Nc3ccc4c(c3)OCO4)ccc2O[C@@H]1CN(C)Cc1ccccc1,/,6,37
O=C(O)CCCCCCC(=O)N/N=C/c1cccc2ccccc12,/,12,-3
COc1cccc(-n2cc(C(=O)NO)nn2)c1,-1,/,/
O=C(O)CCCCCCC(=O)N/N=C/c1ccc([N+](=O)[O-])s1,-2,-6,32
C[C@H](CO)N1C[C@H](C)[C@@H](CN(C)Cc2ccc(Oc3ccccc3)cc2)Oc2c(NC(=O)Nc3ccccc3)cccc2C1=O,-1,-46,78*
C[C@@H]1CN([C@@H](C)CO)C(=O)c2cccc(NC(=O)CCCCCC(=O)Nc3ccccc3N)c2O[C@@H]1CN(C)Cc1ccc(Cl)c(Cl)c1,/,19,52
O=C(CCCCC(=O)N/N=C/c1cc(O)ccc1O)NO,0,41,13
C[C@H]1CN([C@@H](C)CO)C(=O)c2cc(NC(=O)Nc3cccc4ccccc34)ccc2O[C@H]1CN(C)Cc1ccc(-c2ccccc2)cc1,0,/,19
C[C@@H]1CCCCO[C@H](CN(C)C(=O)NC2CCCCC2)[C@@H](C)CN([C@H](C)CO)C(=O)c2cc(NC(=O)Nc3ccc(C(F)(F)F)cc3)ccc2O1,/,-9,64*
COc1ccc(S(=O)(=O)Nc2ccc3c(c2)CC(=O)N([C@@H](C)CO)C[C@H](C)[C@@H](CN(C)Cc2ccc(C(=O)Nc4ccccc4N)cc2)O3)cc1,0,2,58*
O=C(CCCCC(=O)N/N=C/c1cccc(Br)c1)NO,-1,/,/
O=C(O)CCCCCC(=O)N/N=C/CCC1CCCCC1,2,-6,-17
C[C@H]1CN([C@@H](C)CO)C(=O)Cc2cc(NS(=O)(=O)c3ccccc3)ccc2O[C@@H]1CN(C)S(=O)(=O)c1ccc(Cl)cc1,1,6,5
COC(=O)CCCCCCC(=O)N/N=C/c1ccc(OC)c(OC)c1,-1,8,10
SMILES,A1 apoptosis 2,INS-1E rescue,T cruzi HTS
C[C@@H]1CN([C@H](C)CO)C(=O)Cc2cc(NS(=O)(=O)c3ccc(F)cc3)ccc2O[C@H]1CN(C)Cc1ccc(C(F)(F)F)cc1,1,-13,48
COc1ccc(Br)cc1/C=N/NC(=O)c1cccc(C(=O)NO)c1,0,-6,-24
C[C@H](CO)N1C[C@H](C)[C@H](CN(C)Cc2ccc(-c3ccccc3)cc2)Oc2ccc(NS(=O)(=O)c3ccc(Cl)cc3)cc2C1=O,-2,-3,56*
C[C@@H]1CN([C@@H](C)CO)C(=O)c2cc(NC(=O)Nc3cccc4ccccc34)ccc2O[C@@H]1CN(C)Cc1ccc(Cl)c(Cl)c1,/,/,52
C[C@@H]1CN([C@H](C)CO)C(=O)c2cc(NS(=O)(=O)c3cccs3)ccc2O[C@H]1CN(C)S(=O)(=O)c1ccc(F)cc1,/,/,-7
O=C(CCCCCCC(=O)Nc1ccccc1O)N/N=C/c1ccc(O)cc1,0,-13,-10
C[C@@H]1CCCCO[C@@H](CN(C)C(=O)NC2CCCCC2)[C@@H](C)CN([C@H](C)CO)C(=O)c2cc(NC(=O)Nc3ccc(C(F)(F)F)cc3)ccc2O1,1,-1,72*
C[C@@H]1CN([C@H](C)CO)C(=O)Cc2cc(NC(=O)Cc3cn(C)c4ccccc34)ccc2O[C@@H]1CN(C)Cc1ccc(C(=O)O)cc1,0,2,-5
COc1ccc(NC(=O)Nc2ccc3c(c2)CC(=O)N([C@H](C)CO)C[C@H](C)[C@H](CN(C)Cc2ccc(C(=O)Nc4ccccc4N)cc2)O3)cc1,/,45,?
Cc1noc(C)c1S(=O)(=O)Nc1ccc2c(c1)CC(=O)N([C@H](C)CO)C[C@@H](C)[C@H](CN(C)Cc1ccc(-c3ccccc3)cc1)O2,-2,-31,58*
C[C@@H]1CCCCO[C@@H](CN(C)CC2CCCCC2)[C@@H](C)CN([C@H](C)CO)C(=O)c2cc(NC(=O)Nc3ccc(C(F)(F)F)cc3)ccc2O1,/,-12,73*
C[C@H](CO)N1C[C@H](C)[C@@H](CN(C)Cc2ccc(C(F)(F)F)cc2)Oc2ccc(NS(=O)(=O)c3ccc(Cl)cc3)cc2CC1=O,0,/,/
O=C1CS(=O)(=O)C(c2ccccc2)N1c1ccccc1 (stereo unspecified),0,/,/
C[C@H](CO)N1C[C@H](C)[C@H](CN(C)C(=O)Nc2ccc(F)cc2)OCCCC[C@H](C)Oc2ccc(NC(=O)Nc3ccc(F)cc3)cc2C1=O,0,/,/
C[C@@H]1CCCCO[C@H](CN(C)Cc2ccccc2)[C@@H](C)CN([C@H](C)CO)C(=O)c2cc(NC(=O)Nc3ccc(F)cc3)ccc2O1,-1,-3,-1
CC(=O)NCCCC[C@@H]1NC(=O)[C@@H]2C[C@H](C(=O)NCc3ccc(F)cc3)[C@H](c3cccc(OCCO)c3)N2C1=O,0,/,/
C[C@H]1CN([C@@H](C)CO)C(=O)Cc2cc(NC(=O)Nc3ccc(C(F)(F)F)cc3)ccc2O[C@H]1CN(C)S(=O)(=O)c1ccc(Cl)cc1,2,-23,52
O=C(N/N=C/C=C/c1ccccc1)c1ccccc1O,-2,-57,-25
O=C(CCCCCCC(=O)Nc1ccccc1O)N/N=C/c1cccc(OCCO)c1,-1,-11,-1

# Compound activity as filed in PubChem BioAssay.
